Source: ChEMBL document CHEMBL4145471, “New 1,5 and 2,5-disubstituted tetrazoles-dependent activity towards surface barrier of Candida albicans” (Eur J Med Chem, 2018)

Key:
[1] = system: Candida albicans; test: Antifungal activity against Candida albicans ATCC 90028 assessed as metabolic activity at 40 ug/ml after 48 hrs in presence of 40 ug/ml fluconazol by XTT assay relative to control; conditions: ATCC 90028, 48 h
[2] = system: Candida albicans; test: Antifungal activity against Candida albicans ATCC 90028 assessed as inhibition of metabolic activity at 5 ug/ml after 48 hrs in presence of 5 ug/ml fluconazol by XTT assay relative to control; assay type: functional; conditions: ATCC 90028, 48 h, values are per cent of control
Procedure, shortened: (§1)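 Checkerboard against strain ATCC 90028, inoculum per M27-A3: fluconazole 80-1.25 µg/mL on one axis, tetrazole 80-1.25 µg/mL on the other. Plates at 35°C for 48 h, then XTT metabolic reduction read at 475 nm (660 nm reference). Activity is the drop in mean absorbance against untreated growth control. FICs and their summed FIC index are taken at 50% reduction in metabolic activity.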

[3] = system: Candida albicans; test: Antifungal activity against Candida albicans ATCC 90028 at 1 ug/ml after 18 hrs relative to control; assay type: functional
Procedure, shortened: (§2)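 Planktonic broth microdilution per M27-A3 in MOPS-buffered RPMI 1640 (pH 7.0), final inoculum 1.8×10^3 cells/mL, compounds 0.0313–16 µg/mL from 1600 µg/mL stocks in ethanol or DMSO. Incubated at 35°C without agitation; OD405 read at 18 and 48 h. % inhibition was derived from test, sterility (no inoculum) and solvent growth-control wells. Amphotericin B at 0.5 µg/mL served as the 100% control.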

[4] = system: Candida albicans; test: Antifungal activity against Candida albicans ATCC 90028 at 8 ug/ml after 18 hrs relative to control; assay type: functional
Procedure, shortened: as §2

[5] = system: Candida albicans; test: Synergistic antifungal activity against Candida albicans ATCC 90028 at 10 ug/ml after 48 hrs in presence of 1.25 ug/ml fluconazol by checkerboard assay relative to control; assay type: functional
Procedure, shortened: (§3)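 Checkerboard per M27-A3 against ATCC 90028: fluconazole at 80–1.25 µg/mL horizontally and partner compound at 80–1.25 µg/mL vertically, 100 µL yeast inoculum per well, 35°C for 48 h. After 48 h, metabolic activity was measured by XTT reduction at 475 nm (660 nm reference) relative to untreated growth control. FIC index is the sum of the FICs; <1 was defined as synergism and >1 as antagonism.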

[6] = system: Candida albicans; test: Antifungal activity against Candida albicans ATCC 90028 after 48 hrs assessed as fluconazol MIC by XTT assay; assay type: functional; conditions: ATCC 90028, 48 h
Procedure, shortened: as §1

[7] = system: Candida albicans; test: Induction of apoptosis in Candida albicans ATCC 90028 protoplast assessed as viable cells at 16 ug/ml after 18 hrs Annexin V-FITC/propidium iodide staining based flow cytometry ( Rvb = 59.19 +/- 11%); assay type: functional
[8] = system: Candida albicans; test: Synergistic antifungal activity against Candida albicans ATCC 90028 at 2.5 ug/ml after 48 hrs in presence of 10 ug/ml fluconazol by checkerboard assay relative to control; assay type: functional
Procedure, shortened: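 Checkerboard microdilution (M27-A3) on C. albicans ATCC 90028 in RPMI 1640: fluconazole (80-1.25 µg/mL) crossed with tetrazole (80-1.25 µg/mL final), incubated at 35°C for 48 h. Growth by OD405 at 18 and 48 h, endpoint taken as 100% inhibition. FIC index = sum of the two agents' FICs; <1 synergism, >1 antagonism.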

[9] = Toxicity in Galleria mellonella larvae assessed as survival at 256 ug/ml after 96 hrs relative to control; assay type: organism-based; conditions: in vivo
Procedure, shortened: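 Uninfected larvae, groups of 10, injected with compound in RPMI at 256, 16 or 0.0313 µg/mL; PBS-injected larvae as controls. Kept at 37°C in darkness up to 96 h, monitored daily; death is no response to physical stimuli. Mobility, cocoon formation, melanization and survival scored as health index. Three independent experiments, samples in duplicate; Wilcoxon signed-rank test vs control.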

[10] = system: Candida albicans; test: Antifungal activity against Candida albicans ATCC 90028 assessed as metabolic activity at 10 ug/ml after 48 hrs in presence of 40 ug/ml fluconazol by XTT assay relative to control
[11] = system: Candida albicans; test: Antifungal activity against Candida albicans ATCC 90028 at 0.0625 ug/ml after 48 hrs relative to control; assay type: functional
Procedure, shortened: as §2

[12] = system: Candida albicans; test: Synergistic antifungal activity against Candida albicans ATCC 90028 at 1.25 ug/ml after 48 hrs in presence of 20 ug/ml fluconazol by checkerboard assay relative to control; assay type: functional
Procedure, shortened: as §3

[13] = system: Candida albicans; test: Antifungal activity against Candida albicans ATCC 90028 assessed as inhibition of metabolic activity at 1.25 ug/ml after 48 hrs in presence of 40 ug/ml fluconazol by XTT assay relative to control; assay type: functional; conditions: values are per cent of control
Procedure, shortened: as §1

[14] = system: Candida albicans; test: Antifungal activity against Candida albicans ATCC 90028 assessed as inhibition of metabolic activity at 5 ug/ml after 48 hrs in presence of 80 ug/ml fluconazol by XTT assay relative to control; assay type: functional; conditions: values are per cent of control
Procedure, shortened: as §1

[15] = system: Caco-2; test: Cytotoxicity against human Caco2 cells assessed as reduction in cell viability at 256 ug/ml after 18 hrs by XTT assay ralative to control; assay type: cell-based; conditions: caco-2, 18 h
Procedure, shortened: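 Caco-2 cells were exposed to compound at 256, 16 or 0.0313 µg/mL for 18 h, then given XTT reagent for 4–6 h. Absorbance was read at 475 nm with a 660 nm reference, and viability and toxicity were expressed as %. CC50 was taken as the concentration giving 50% viability loss. Means ± SD of three independent experiments, samples in duplicate.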

[16] = system: Candida albicans; test: Antifungal activity against Candida albicans ATCC 90028 assessed as inhibition of metabolic activity at 2.5 ug/ml after 48 hrs in presence of 2.5 ug/ml fluconazol by XTT assay relative to control; assay type: functional; conditions: ATCC 90028, 48 h, values are per cent of control
Procedure, shortened: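 C. albicans ATCC 90028 in checkerboard: fluconazole serial dilutions (80-1.25 µg/mL) crossed with tetrazole (80-1.25 µg/mL final), M27-A3 inoculum in RPMI 1640, 35°C for 48 h. Metabolic activity measured by XTT reduction, read at 475 nm (660 nm reference). Activity expressed relative to untreated growth control absorbance.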

[17] = system: Candida albicans; test: Synergistic antifungal activity against Candida albicans ATCC 90028 at 20 ug/ml after 48 hrs in presence of 10 ug/ml fluconazol by checkerboard assay relative to control; assay type: functional
Procedure, shortened: (§4)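 Checkerboard in C. albicans ATCC 90028, inoculum prepared per CLSI M27-A3 in RPMI. Fluconazole serially diluted 80-1.25 µg/mL across the plate against the partner compound at 80-1.25 µg/mL final. Incubated 48 h at 35°C. Metabolic activity read by XTT reduction at 475 nm (660 nm reference), given as % of the untreated growth control.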

[18] = system: Candida albicans; test: Synergistic antifungal activity against Candida albicans ATCC 90028 at 40 ug/ml after 48 hrs in presence of 40 ug/ml fluconazol by checkerboard assay relative to control; assay type: functional; conditions: ATCC 90028, 48 h, read-out: GI
Procedure, shortened: as §4

Compound	Metabolic activity at 40 µg/mL [1] [%]	residual activity at 5 µg/mL [2] [%]	Activity [3] [%]	Activity [4] [%]	growth inhibition (GI) [5] [%]	MIC [6] [µg/mL]	Activity [7] [%]	growth inhibition (GI) [8] [%]	survival at 96 h [9] [%]	Metabolic activity [10] [%]	Activity [11] [%]	growth inhibition (GI) [12] [%]	residual activity [13] [%]	residual activity [14] [%]	Activity [15] [%]	residual activity at 2.5 µg/mL [16] [%]	growth inhibition (GI) [17] [%]	inhibition of growth at 40 µg/mL [18] [%]
ClCCCn1nnnc1-c1ccccc1Cl	100	100	93.49	99.44	99.86	1.25	1.85	99.75	100	100	99.34	99.58	81.57	77.27	63.27	75.8	99.73	99.4
CCOC(=O)CCn1nnc(-c2ccccc2)n1	100	100	85.06	99.01	99.72	1.25	1.67	99.49	100	94.14	99.12	99.65	86.85	71.92	45.49	82.6	99.52	99.5
Cc1ccc(-c2nnn(CCCN3CCOCC3)n2)cc1	95.3	100	57.6	99.97	97.81	10	–	99.09	–	100	99.03	99.46	100	88.19	13.04	100	99.32	99.5
